Laboratory results published in ChEMBL document CHEMBL1153644, “Synthesis and analgesic and anti-inflammatory activities 6-substituted-3(2H)-pyridazinone-2-acetyl-2-(p-substituted/nonsubstituted benzal)hydrazone derivatives” (Eur J Med Chem, 2009).

Tests used:
[1] = system: Mus musculus; assay: Gastrointestinal toxicity in Swiss albino mouse assessed as ulcerogenic effect at 100 mg/kg, po; format: organism-based; design: dose 100 mg/kg, route oral; conditions: in vivo
Outline: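 Male Swiss albino mice (20–25 g), food withdrawn one day before with water allowed, at least six per group. Dosed orally as a suspension in distilled water with 0.5% CMC; controls got vehicle. Taken from the p-benzoquinone writhing test (i.p. 2.5% PBQ 60 min post-dose), then killed under deep ether anesthesia. Stomachs were opened along the great curvature and checked under a dissecting microscope for lesions or bleeding; scored as ulcerated/total animals.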

[2] = system: Mus musculus; assay: Analgesic activity in Swiss albino mouse assessed as inhibition of para-benzoquinone-induced abdominal writhing response at 100 mg/kg, po administered 60 mins prior to para-benzoquinone challenge measured after 15 mins; format: functional, Abdomen; design: scale not given: the % may be the effect or the level left
Outline: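 Male Swiss albino mice (20–25 g) were fasted overnight with water allowed, at least 6 per group. Oral dosing used a 0.5% CMC suspension, and vehicle was given to controls. Then 0.1 ml/10 g of 2.5% (v/v) p-benzoquinone was injected i.p. Writhings were counted for 15 min, starting 5 min after injection. Inhibition is expressed as % of control, mean ± SEM, ANOVA/Student–Newman–Keuls.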

[3] = system: Mus musculus; assay: Antiinflammatory activity in Swiss albino mouse assessed as inhibition of carrageenan-induced paw edema at 10 mg/kg, po administered before 60 mins of carrageenan-challenge measured after 90 mins; format: functional
Outline: (§1)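 Fasted male Swiss albino mice (20–25 g), n≥6, were dosed orally in 0.5% CMC suspension, with vehicle for controls. Carrageenan (0.5 mg/25 μl in saline) was injected subplantar into the right hind paw and saline into the left. The right–left footpad thickness difference was measured by dial caliper every 90 min over 6 h. Inhibition was calculated versus control, mean ± SEM.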

[4] = system: Mus musculus; assay: Antiinflammatory activity in Swiss albino mouse assessed as inhibition of carrageenan-induced paw edema at 10 mg/kg, po administered before 60 mins of carrageenan-challenge measured after 180 mins; format: functional; outline: as §1
[5] = system: Mus musculus; assay: Antiinflammatory activity in Swiss albino mouse assessed as inhibition of carrageenan-induced paw edema at 10 mg/kg, po administered before 60 mins of carrageenan-challenge measured after 270 mins; format: functional; outline: as §1
[6] = system: Mus musculus; assay: Antiinflammatory activity in Swiss albino mouse assessed as inhibition of carrageenan-induced paw edema at 10 mg/kg, po administered before 60 mins of carrageenan-challenge measured after 360 mins; format: functional; outline: as §1

Compound: Cc1ccc(/C=N/NC(=O)Cn2nc(N3CCN(c4ccccn4)CC3)ccc2=O)cc1
- Activity [1]: Non-toxic

Compound: COc1ccc(/C=N/NC(=O)Cn2nc(N3CCN(c4cccc(Cl)c4)CC3)ccc2=O)cc1
- Activity [1]: Non-toxic

Compound: COc1ccc(/C=N/NC(=O)Cn2nc(N3CCN(c4ccc(Cl)cc4)CC3)ccc2=O)cc1
- Activity [1]: Non-toxic

Compound: Cc1ccc(/C=N/NC(=O)Cn2nc(N3CCN(c4cccc(Cl)c4)CC3)ccc2=O)cc1
- Activity [1]: Non-toxic

Compound: CC(=O)Oc1ccccc1C(=O)O [ASPIRIN]
- Activity [1]: Toxic
- Activity [2]: 48.7%

Compound: Cc1ccc(/C=N/NC(=O)Cn2nc(N3CCN(c4ccc(Cl)cc4)CC3)ccc2=O)cc1
- Activity [1]: Non-toxic

Compound: COc1ccc2c(c1)c(CC(=O)O)c(C)n2C(=O)c1ccc(Cl)cc1 [INDOMETHACIN]
- Activity [1]: Toxic
- inhibition in vivo at 10 mg/kg [3]: 34.4%
- inhibition in vivo at 10 mg/kg [4]: 32.8%
- inhibition in vivo at 10 mg/kg [5]: 37.4%
- inhibition in vivo at 10 mg/kg [6]: 40.4%

Compound: COc1ccc(/C=N/NC(=O)Cn2nc(N3CCN(c4ccccn4)CC3)ccc2=O)cc1
- Activity [1]: Non-toxic
